# Data from ChEMBL document CHEMBL4382267, “Fusaristatin C, a Cyclic Lipodepsipeptide from Pithomyces sp. RKDO 1698” (J Nat Prod, 2018).
# Activity calls are given as the source filed them. The calls are words filed in the database; no cut-off is given here.
# Key:
# [1] = species on record: Homo sapiens; assay: Cytotoxicity against human HTB-26 cells measured after 24 hrs by alamar blue assay; format: functional, cell-based
# [2] = test system: Mycobacterium tuberculosis; assay: Antimicrobial activity against Mycobacterium tuberculosis ATCC 25177 at 265 uM after 4 days by microplate alamar blue assay; format: functional, organism-based; settings: H37Ra
# [3] = test system: Staphylococcus aureus; assay: Antimicrobial activity against methicillin resistant Staphylococcus aureus ATCC 33591 at 265 uM after 22 hrs by microbroth dilution method; format: functional, organism-based
# Outline: (§1)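 Microbroth dilution susceptibility test; compound tested up to a highest concentration of 128 μg/mL (265 μM).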
# [4] = test system: MCF7; assay: Cytotoxicity against human MCF7 cells measured after 24 hrs by alamar blue assay; format: functional, cell-based
# [5] = test system: Proteus vulgaris; assay: Antimicrobial activity against Proteus vulgaris ATCC 12454 at 265 uM after 22 hrs by microbroth dilution method; format: functional, organism-based
# Outline: (§2)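 Microbroth dilution assay. The top concentration tested was 128 μg/mL, equal to 265 μM.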
# [6] = test system: HCT-116; assay: Cytotoxicity against human HCT116 cells measured after 24 hrs by alamar blue assay; format: functional, cell-based
# [7] = test system: Enterococcus faecium; assay: Antimicrobial activity against vancomycin-resistant Enterococcus faecium EF379 at 265 uM after 22 hrs by microbroth dilution method; format: functional, organism-based; outline: as §1
# [8] = test system: Pseudomonas aeruginosa; assay: Antimicrobial activity against Pseudomonas aeruginosa ATCC 14210 at 265 uM after 22 hrs by microbroth dilution method; format: functional, organism-based; outline: as §2
# [9] = test system: Candida albicans; assay: Antimicrobial activity against Candida albicans ATCC 14035 at 265 uM after 22 hrs by microbroth dilution method; format: functional, organism-based; outline: as §2
# [10] = test system: BJ; assay: Cytotoxicity against human BJ cells measured after 24 hrs by alamar blue assay; format: cell-based
# [11] = test system: Vero; assay: Cytotoxicity against African green monkey Vero cells measured after 24 hrs by alamar blue assay; format: cell-based; settings: chlorocebus sabaeus
# [12] = test system: Staphylococcus warneri; assay: Antimicrobial activity against Staphylococcus warneri ATCC 17917 at 265 uM after 22 hrs by microbroth dilution method; format: functional, organism-based; outline: as §2
# [13] = Cytotoxicity against HEKa cells measured after 24 hrs by alamar blue assay; format: cell-based; settings: human
smiles,measurement,setting,value
C=C1NC(=O)[C@H](C)[C@H](CCCCCCCC(C)CCC)OC(=O)[C@H](CO)NC(=O)CCNC1=O (stereo partly drawn),Activity,[1],inactive
same,Activity,[2],inactive
same,Activity,[3],inactive
same,Activity,[4],inactive
same,Activity,[5],inactive
same,Activity,[6],inactive
same,Activity,[7],inactive
same,Activity,[8],inactive
same,Activity,[9],inactive
same,Activity,[10],Non-Toxic
same,Activity,[11],Non-Toxic
same,Activity,[12],inactive
same,Activity,[13],Non-Toxic
